Source: ChEMBL document CHEMBL4184148 (Bioorg Med Chem Lett, 2017)

Legend:
[1] = molecular target: Cyclin-dependent kinase-like 5 (Homo sapiens) (UniProt O76039); assay: Binding affinity to wild-type human partial length CDKL5 (M1 to S337 residues) expressed in HEK293 cells at 1 uM by Kinomescan method relative to control; type: cell-based
[2] = molecular target: Rho-associated protein kinase 2 (Homo sapiens) (UniProt O75116); assay: Binding affinity to wild-type human partial length ROCK2 (M1 to T431 residues) expressed in HEK293 cells at 1 uM by Kinomescan method relative to control; type: cell-based
[3] = molecular target: Mitogen-activated protein kinase kinase kinase 9 (Homo sapiens) (UniProt P80192); assay: Binding affinity to wild-type human partial length MLK1 (V88 to W426 residues) expressed in Escherichia coli BL21 at 1 uM by Kinomescan method relative to control
[4] = molecular target: Tyrosine-protein kinase ITK/TSK (Homo sapiens) (UniProt Q08881); assay: Binding affinity to wild-type human partial length ITK (R335 to L620 residues) expressed in Escherichia coli BL21 at 1 uM by Kinomescan method relative to control
[5] = molecular target: Phosphorylase b kinase gamma catalytic chain, liver/testis isoform (Homo sapiens) (UniProt P15735); assay: Binding affinity to wild-type human partial length PHKG2 (M1 to W300 residues) expressed in Escherichia coli BL21 at 1 uM by Kinomescan method relative to control
[6] = molecular target: Serine/threonine-protein kinase 36 (Homo sapiens) (UniProt Q9NRP7); assay: Binding affinity to wild-type human partial length STK36 (M1 to T271 residues) expressed in Escherichia coli BL21 at 1 uM by Kinomescan method relative to control
[7] = molecular target: Mitogen-activated protein kinase 13 (Homo sapiens) (UniProt O15264); assay: Binding affinity to wild-type human full length p38-delta (M1 to L365 residues) expressed in Escherichia coli BL21 at 1 uM by Kinomescan method relative to control
In short: (§1)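 Kinome-wide competition binding panel run by an outside provider, with each compound tested at a single concentration. Activity is read against the kinase panel.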

[8] = molecular target: Serine/threonine-protein kinase RIO3 (Homo sapiens) (UniProt O14730); assay: Binding affinity to wild-type human full length RIOK3 (M1 to E519 residues) expressed in Escherichia coli BL21 at 1 uM by Kinomescan method relative to control; in short: as §1
[9] = molecular target: Tyrosine-protein kinase ZAP-70 (Homo sapiens) (UniProt P43403); assay: Binding affinity to wild-type human partial length ZAP70 (D20 to G299 residues) expressed in HEK293 cells at 1 uM by Kinomescan method relative to control; type: cell-based
[10] = molecular target: STE20-like serine/threonine-protein kinase (Homo sapiens) (UniProt Q9H2G2); assay: Binding affinity to wild-type human partial length SLK (S14 to A307 residues) expressed in Escherichia coli BL21 at 1 uM by Kinomescan method relative to control
[11] = molecular target: Calcium/calmodulin-dependent protein kinase type 1D (Homo sapiens) (UniProt Q8IU85); assay: Binding affinity to wild-type human partial length CAMK1D (M1 to K299 residues) expressed in Escherichia coli BL21 at 1 uM by Kinomescan method relative to control
[12] = molecular target: Fibroblast growth factor receptor 3 (Homo sapiens) (UniProt P22607); assay: Binding affinity to wild-type human partial length FGFR3 (R442 to S771 residues) expressed in Escherichia coli BL21 at 1 uM by Kinomescan method relative to control
[13] = molecular target: Cyclin-dependent kinase 15 (Homo sapiens) (UniProt Q96Q40); assay: Binding affinity to wild-type human full length PFTAIRE2 (M1 to W384 residues) expressed in Escherichia coli BL21 at 1 uM by Kinomescan method relative to control; in short: as §1
[14] = molecular target: Ankyrin repeat and protein kinase domain-containing protein 1 (Homo sapiens) (UniProt Q8NFD2); assay: Binding affinity to wild-type human partial length ANKK1 (M1 to A305 residues) expressed in HEK293 cells at 1 uM by Kinomescan method relative to control; type: cell-based; in short: as §1
[15] = molecular target: Serine/threonine-protein kinase Nek1 (Homo sapiens) (UniProt Q96PY6); assay: Binding affinity to wild-type human partial length NEK1 (M1 to K278 residues) expressed in Escherichia coli BL21 at 1 uM by Kinomescan method relative to control
[16] = molecular target: Cyclin-dependent kinase 9 (Homo sapiens) (UniProt P50750); assay: Binding affinity to wild-type human full length CDK9 (M1 to F372 residues) expressed in Escherichia coli BL21 at 1 uM by Kinomescan method relative to control
In short: (§2)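 Run as one kinome-wide competition binding panel with each compound at a single fixed concentration. Results were plotted as a kinome-wide selectivity map.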

[17] = molecular target: Cyclin-dependent kinase 17 (Homo sapiens) (UniProt Q00537); assay: Binding affinity to wild-type human full length PCTK2 (M1 to F523 residues) expressed in Escherichia coli BL21 at 1 uM by Kinomescan method relative to control; in short: as §1
[18] = molecular target: Casein kinase II subunit alpha' (Homo sapiens) (UniProt P19784); assay: Binding affinity to wild-type human full length CSNK2A2 (M1 to R350 residues) expressed in HEK293 cells at 1 uM by Kinomescan method relative to control; type: cell-based; in short: as §2
[19] = molecular target: MAP/microtubule affinity-regulating kinase 4 (Homo sapiens) (UniProt Q96L34); assay: Binding affinity to wild-type human partial length MARK4 (K29 to G340 residues) expressed in Escherichia coli BL21 at 1 uM by Kinomescan method relative to control
[20] = molecular target: Serine/threonine-protein kinase RIO2 (Homo sapiens) (UniProt Q9BVS4); assay: Binding affinity to wild-type human partial length RIOK2 (M1 to D313 residues) expressed in HEK293 cells at 1 uM by Kinomescan method relative to control; type: cell-based
[21] = molecular target: Serine/threonine-protein kinase PAK 3 (Homo sapiens) (UniProt O75914); assay: Binding affinity to wild-type human full length PAK3 (M1 to R544 residues) expressed in Escherichia coli BL21 at 1 uM by Kinomescan method relative to control; in short: as §1
[22] = tested on: Proto-oncogene tyrosine-protein kinase receptor Ret (Homo sapiens), P07949 [V804L]; assay: Binding affinity to human partial length RET V804L mutant (E713 to D1014 residues) expressed in Escherichia coli BL21 at 1 uM by Kinomescan method relative to control
[23] = molecular target: Non-receptor tyrosine-protein kinase TNK1 (Homo sapiens) (UniProt Q13470); assay: Binding affinity to wild-type human full length TNK1 (M1 to P661 residues) expressed in Escherichia coli BL21 at 1 uM by Kinomescan method relative to control; in short: as §1
[24] = tested on: Epidermal growth factor receptor (Homo sapiens), P00533 [G719C]; assay: Binding affinity to human partial length EGFR G719C mutant (R669 to V1011 residues) expressed in Escherichia coli BL21 at 1 uM by Kinomescan method relative to control
[25] = molecular target: 3-phosphoinositide-dependent protein kinase 1 (Homo sapiens) (UniProt O15530); assay: Binding affinity to wild-type human full length PDPK1 (M1 to Q556 residues) expressed in Escherichia coli BL21 at 1 uM by Kinomescan method relative to control; in short: as §1

Compound | Activity [1] | Activity [2] | Activity [3] | Activity [4] | Activity [5] | Activity [6] | Activity [7] | Activity [8] | Activity [9] | Activity [10] | Activity [11] | Activity [12] | Activity [13] | Activity [14] | Activity [15] | Activity [16] | Activity [17] | Activity [18] | Activity [19] | Activity [20] | other results
CCC(=O)Nc1ccc(C(=O)Nc2ccc(Nc3ncc4c(n3)N(C)c3ccc(C)cc3C(=O)N4C)cc2)cc1 | 89% | 78% | 88% | 76% | 88% | 93% | 97% | 84% | 95% | 87% | 88% | 89% | 100% | 60% | 100% | 97% | 100% | 83% | 85% | 58% | Activity [21]: 55%; Activity [22]: 63%; Activity [23]: 71%; Activity [24]: 95%; Activity [25]: 96%
C=CC(=O)Nc1ccc(C(=O)Nc2ccc(Nc3ncc4c(n3)N(C)c3ccc(C)cc3C(=O)N4C)cc2)cc1 | 98% | 100% | 100% | 94% | 100% | 100% | 84% | 75% | 97% | 94% | 100% | 73% | 99% | 92% | 94% | 97% | 99% | 100% | 52% | 93% | Activity [21]: 69%; Activity [22]: 84%; Activity [23]: 89%; Activity [24]: 99%; Activity [25]: 100%
